High-throughput results as filed in PubChem BioAssay.
A selection: hits, their analogues and other compounds. The true share with any hit is near 4.1%.
KCNQ1 block: inhibitors of human KCNQ1 potassium channel | B-score at 10 µM | AID 2642 | P51787 | CHO-K1 KCNQ1, FluxOR thallium flux fluorescence; hits give high values | hit rate 1.3% among 310,000;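 active = compounds whose thallium flux B-score, printed positive for inhibition, exceeds three library SD while starting fluorescence stays within three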;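 note: channel opened by potassium depolarization with thallium stimulus after 20 min compound exposure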
KCNQ1 pot: potentiates or activates the human KCNQ1 potassium channel; P51787; CHO-K1 KCNQ1, thallium flux FluxOR fluorescence; hits give high values; B-score at 10 µM; hit rate 0.35% among 310,000;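 active = fluorescence ratio B-score, a plate-corrected score, at least three library SD, with initial intensity B-score within 5 SD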
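Schedule – 37 °C overnight plating, 90-min dark dye load, 20-min compound pretreatment · System – stable KCNQ1 CHO-K1 line · Probe or stimulus – thallium- and potassium-containing depolarizing buffer · Measured by – kinetic FluxOR fluorescence, 10 s baseline plus 110 s post-stimulus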
Cl transport mod: modulates chloride dependent transport by human KCC2. Q9H2X9. KCC2 cells, thallium flux FluoZin-2 fluorescence. B-score of Tl+ flux slope (higher = more flux/activation; lower = inhibition) at 10 µM. hit rate 2.2% among 190,000. AID 1456;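 active = thallium flux slope and its plate-corrected score both differing from the plate sample mean at a set confidence after two filtering rounds, in either direction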;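 note: slope of fluorescence scaled to starting intensity during 10 to 20 s after thallium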
KCNK9 block: human KCNK9 channel inhibition; hit rate 1.2% among 310,000; B-score at 10 µM; Q9NPC2; HEK293 KCNK9, FluxOR thallium flux fluorescence; hits give low values; AID 488922;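 active = ratio B-score over 3 SD below the library mean, with starting fluorescence within 5 SD of its mean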;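 note: negative B-score means less thallium flux so channel inhibition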
hERG rescue: hERG (human) protection from proarrhythmic block. AID 1511. hit rate 0.51% among 310,000. CHO-hERG, FluxOR thallium flux, dofetilide IC70 present. Q12809. activation (rescue from dofetilide block), less the hit threshold, % at 10 µM;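 active = activation above the mean of controls blocked by dofetilide plus 5 SD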;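 note: thallium influx through hERG after potassium depolarization seen as dye fluorescence rise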
KCNK3 block: human KCNK3 channel inhibition, primary screen. B-score at 10 µM. CHO-KCNK3 thallium flux, FluxOR fluorescence; hits give low values. AID 602410. O14649. hit rate 0.84% among 340,000;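 active = B-score under library mean minus 4 SD, starting fluorescence ratio at most library mean plus 5 SD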;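 note: more negative B-score means stronger inhibition of thallium flux through KCNK3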
KCNK9 inh conf: confirmation of human KCNK9 potassium channel inhibitors | shares compounds with KCNK9 block | HEK293 KCNK9 cells, FluxOR thallium flux fluorescence | inhibition, % at 10 µM | hit rate 43% among 4,900;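 active = thallium signal inhibited by more than 5 SD of the compound-free buffer control wells, on both duplicate plates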;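 note: 0% = assay buffer control wells without compound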
Kir2-1 spec: selectivity of KCNK9 modulators against mouse Kir2.1 | Kir2.1 cells, FluxOR thallium flux fluorescence | shares compounds with KCNK9 block | inhibition, % at 10 µM | hit rate 4% among 4,900;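 active = thallium signal drop more than 5 SD beyond the mean of the no-compound control wells, seen in both duplicate plates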;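 note: signal is fluorescence rise after thallium addition divided by baseline fluorescence; plate controls were assay buffer only for no effect and full block by chlorpromazine control for full effect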
Target sequence (P35561 whole entry, looked up): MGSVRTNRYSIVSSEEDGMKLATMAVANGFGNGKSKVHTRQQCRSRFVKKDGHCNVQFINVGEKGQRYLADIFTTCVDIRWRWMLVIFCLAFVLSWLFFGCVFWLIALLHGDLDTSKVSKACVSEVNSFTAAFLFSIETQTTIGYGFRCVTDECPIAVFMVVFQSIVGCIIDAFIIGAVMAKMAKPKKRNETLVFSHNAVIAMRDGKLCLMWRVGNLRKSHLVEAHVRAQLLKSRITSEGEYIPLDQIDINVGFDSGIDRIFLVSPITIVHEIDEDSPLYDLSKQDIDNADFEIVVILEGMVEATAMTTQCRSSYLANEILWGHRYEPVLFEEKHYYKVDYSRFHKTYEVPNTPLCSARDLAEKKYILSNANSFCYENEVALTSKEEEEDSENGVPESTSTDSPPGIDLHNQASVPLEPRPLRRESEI
KCNK9 uninduced: non-induced cell nonspecific activity of KCNK9 modulators; non-induced KCNK9-HEK293, FluxOR thallium flux; inhibition, % at 10 µM; hit rate 40% among 4,900; shares compounds with KCNK9 block; AID 492997;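 active = thallium signal drop beyond 5 SD of the untreated control mean, on both duplicate plates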;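 note: plate controls were buffer only IC0 wells for no effect and SID17386958 at its maximal inhibitory level for full effect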
The depositor's hits bear a star; i = inactive; / = no result given.

SMILES	KCNQ1 block	KCNQ1 pot	Cl transport mod	KCNK9 block	hERG rescue	KCNK3 block	KCNK9 inh conf	Kir2-1 spec	KCNK9 uninduced
COc1ccc(-c2cc(C)no2)cc1S(=O)(=O)N1CCCN(Cc2ccccc2Cl)C1	i	i	/	-16*	-7	i	32%*	i	32%*
Cc1ccc(C(=O)NCc2ccc(N3CCN(C(=O)OC(C)(C)C)CC3)cc2)cc1	i	i	0.78	i	-16	i	i	i	i
Cn1c(Sc2ccc(Br)cc2)c(C=O)c2ccccc21	i	i	/	-9.5*	-13	i	44%*	36%*	52%*
O=C(CNCc1ccccc1)Nc1ccc(Cl)cc1	i	i	/	i	-5	i	/	/	/
COc1ccccc1C/C(N)=N/OC(=O)COc1cccc(C)c1	i	i	-0.34	i	-9	i	i	i	i
COc1cccc(C(=O)C2CCCN(Cc3cccc(-n4cccn4)c3)C2)c1 (centres undefined)	i	i	-1.2	i	-14	i	i	i	i
Cc1cc(C)cc(NC(=O)CSCc2cc(=O)n3ccsc3n2)c1	i	i	/	i	-1	i	/	/	/
COC(=O)/C(=C\c1ccc2c(c1)c1ccccc1n2C)NC(=O)c1ccccc1	i	i	-1.3	-9.6*	-9	i	36%*	i	i
O=S(=O)(Nc1cc(Cl)ccc1N1CCCCC1)c1cccs1	i	i	/	-15*	-11	i	65%*	i	i
COc1cccc(NC(=O)CN2CCc3ccccc3C2)c1	i	i	/	i	-15	i	/	/	/
COCCCN(Cc1ccco1)C(=O)c1cc2c(s1)-c1ccc(Cl)cc1S(=O)(=O)C2	i	i	/	i	-8	i	/	/	/
CC(NC(=S)NC(=O)c1ccccc1)c1ccccc1 (centres undefined)	i	i	/	i	-5	i	i	i	i
COc1cccc(CCNC(=O)c2cc(COc3c(F)cccc3F)on2)c1	i	i	/	i	-12	i	i	i	i
CCc1nnc(NC(=O)c2ccc(Cl)c(S(=O)(=O)N3CCc4ccccc43)c2)s1	i	i	-1	-13*	-14	i	68%*	i	42%*
COc1cccc(N/C(N)=N/c2nc(C)cc(=O)[nH]2)c1	i	i	/	i	-4	i	/	/	/
CC1CC(C)CN(C(=O)c2ccc3c(c2)N(Cc2ccccc2)CCS3)C1 (centres undefined)	i	i	0.0022	-8.2*	-7	-12*	51%*	i	34%*
CC(/C=C/c1ccccc1F)=N\NC(=O)c1ccccc1	i	i	0.85	i	-7	i	/	/	/
COc1ccc(-n2c(SCC(=O)Nc3ccc(Cl)cc3)nc(O)c(Cc3ccccc3)c2=O)cc1	i	i	/	i	2	i	i	i	i
CC(=O)c1ccc(NC(=O)CCC(=O)N2CC(C)Oc3ccc(C)cc32)cc1 (centres undefined)	i	i	/	i	-4	i	/	/	/
Cc1ccc(C(=O)NCCn2ccc3ccccc32)cc1[N+](=O)[O-]	i	i	-0.59	i	-21	i	i	i	i
CC(C)(C)C(=O)[C@H]1[C@H](c2ccccc2)[C@@]2(N=C(c3ccccc3)OC2=O)C2c3ccccc3C=NN21 (some centres undefined)	i	i	-0.4	-9.7*	-18	i	29%*	i	i
COc1ccccc1N1CCN(C(=O)CCc2nnc3ccc(N4CCC(C)CC4)nn23)CC1	i	i	/	i	-30	i	/	/	/
Oc1ccc(/C=N/N(c2ccccc2)c2ccccc2)c(O)c1O	i	i	/	i	-37	i	/	/	/
COc1ccc(OC(C)C(=O)Nc2ccc([N+](=O)[O-])cc2)cc1 (centres undefined)	i	i	-0.65	i	-8	i	/	/	/
CCOc1ccc(N2CC(C(=O)Nc3ccc4c(c3)OCO4)CC2=O)cc1 (centres undefined)	i	i	0.9	i	-11	i	i	i	i
SMILES	KCNQ1 block	KCNQ1 pot	Cl transport mod	KCNK9 block	hERG rescue	KCNK3 block	KCNK9 inh conf	Kir2-1 spec	KCNK9 uninduced
O=C(O)CN1C(=O)/C(=C\c2cccc(OCc3ccccc3F)c2)SC1=S	i	i	/	i	-9	i	i	i	i
Cc1ccc(S(=O)(=O)N2C[C@@H]3[C@H]4CC[C@H](C4)[C@@H]3[C@@H](C)[C@H]2c2ccco2)cc1	/	/	/	/	/	i	/	/	/
Cc1cccc(CS(=O)(=O)Cc2ccc(C(=O)NC3CCCC3)o2)c1	i	i	/	i	-6	i	/	/	/
Clc1cccc(Nc2nc(-c3ccncc3)cs2)c1	i	i	1.9	i	-8	i	/	/	/
CC(C)C[C@@H](CN1C(=O)C(=O)NC[C@@H]1CC(C)C)NC(=O)Cc1ccccc1	/	/	/	/	/	i	/	/	/
C=CS(=O)(=O)N(Cc1ccc(Cl)c(Cl)c1)C[C@@H](O)CO	/	/	/	/	/	i	/	/	/
CCC/C(O)=C1\C(=O)CC(C)(C)CC1=NCc1ccccc1	i	i	-2.2	i	-11	i	/	/	/
O=C(Nc1nccs1)C1CCN(S(=O)(=O)c2c(Cl)cccc2Cl)CC1	i	i	-0.57	-16*	-8	i	i	i	i
CCOc1ccc(-n2c(-c3ccccc3)c[n+]3c2CCC3)cc1	i	i	-0.31	i	-26	i	/	/	/
Cc1ccccc1C(=O)NC(=S)Nc1ccccc1C(F)(F)F	i	i	/	i	-1	i	/	/	/
Clc1cccc(CSc2nccn2-c2ccccc2)c1	i	i	-1.6	i	-14	i	i	i	i
Cc1ccc(NC2CCCN(C(=O)C3CCCCC3)C2)cc1C (centres undefined)	i	i	/	i	-5	i	i	i	i
CCn1ncc(/C=N\NC(=O)c2ccc3c(c2)c(C)c(C)n3Cc2ccccc2)c1C	i	i	-0.22	-18*	0	i	60%*	i	30%*
COc1ccc(C2Nc3ccccc3C(=O)N2Cc2ccco2)cc1COc1ccccc1F (centres undefined)	i	i	-2	-9*	-7	i	46%*	i	34%*
